pIC50: −log10 of the molar value.
Key:
Assay type in all cases: functional, cell-based
[1] = Cytotoxicity against human […] cells by MTT assay
Summary of the method: (§1)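 Cells grown in RPMI-1640 with 10% (v/v) fetal calf serum, 100 μg ml⁻¹ penicillin and 100 μg ml⁻¹ streptomycin at 37 °C, humidified 5% CO₂, in 96-well cultures. Compounds from DMSO stocks; final DMSO 2% (v/v) or lower. MTT staining read as optical density. IC50 is the concentration reducing OD by 50% vs untreated cells. Mean ± SD of at least five independent determinations. Top concentration 300 μM.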

HepG2 = experiment: Cytotoxicity against human HepG2 cells by MTT assay; summary of the method: as §1
MCF7 = experiment: Cytotoxicity against human MCF7 cells by MTT assay; summary of the method: as §1
OS-RC-2 = experiment: Cytotoxicity against human OS-RC2 cells by MTT assay; summary of the method: as §1
786-0 = experiment: Cytotoxicity against human 786-0 cells by MTT assay; summary of the method: as §1
769-P = experiment: Cytotoxicity against human 769-P cells by MTT assay; summary of the method: as §1
A-375 = experiment: Cytotoxicity against human A375 cells by MTT assay; summary of the method: as §1
HT-29 = experiment: Cytotoxicity against human HT-29 cells by MTT assay; summary of the method: as §1
KB = experiment: Cytotoxicity against human KB cells by MTT assay; summary of the method: as §1
CWR22R = experiment: Cytotoxicity against human 22Rv1 cells by MTT assay; summary of the method: as §1

Structure (SMILES) | pIC50 [1] | pIC50 (HepG2) | pIC50 (MCF7) | pIC50 (OS-RC-2) | pIC50 (786-0) | pIC50 (769-P) | pIC50 (A-375) | pIC50 (HT-29) | pIC50 (KB) | pIC50 (CWR22R)
NCCNc1nccc2c1[nH]c1ccccc12 | 4.44 | 4.51 | 4.06 | 4.40 | 4.50 | 4.50 | 4.48 | 4.48 | 4.60 | 4.38
NCCNc1nccc2c3ccccc3n(Cc3c(F)c(F)c(F)c(F)c3F)c12 | 4.92 | 4.89 | 4.82 | 4.92 | 5.24 | 4.98 | 4.92 | 5.00 | 4.93 | 4.90
NCCNc1nccc2c3ccccc3n(Cc3ccc(F)cc3)c12 | 5.01 | 5.36 | 4.67 | 4.79 | 4.73 | 5.74 | 4.81 | 5.04 | 4.72 | 4.75
CCN(CC)CCCNC(=O)c1nccc2c1[nH]c1ccccc12 | 3.76 | 3.61 | 3.79 | 4.03 | 3.95 | 4.27 | 3.97 | 4.21 | 4.21 | 4.34
NCCNC(=O)c1nccc2c3ccccc3n(CCCc3ccccc3)c12 | 4.70 | 4.80 | 4.65 | 4.80 | 4.93 | 4.49 | 4.86 | 4.75 | 5.00 | 4.97
Fc1c(F)c(F)c(Cn2c3ccccc3c3ccnc(Br)c32)c(F)c1F | < 3.52 | < 3.52 | < 3.52 | < 3.52 | < 3.52 | < 3.52 | < 3.52 | < 3.52 | < 3.52 | < 3.52
Brc1nccc2c3ccccc3n(CCCc3ccccc3)c12 | < 3.52 | < 3.52 | < 3.52 | 4.03 | < 3.52 | 3.91 | < 3.52 | 4.06 | < 3.52 | 4.06
Fc1ccc(Cn2c3ccccc3c3ccnc(Br)c32)cc1 | < 3.52 | < 3.52 | < 3.52 | < 3.52 | < 3.52 | 3.60 | < 3.52 | 3.61 | < 3.52 | < 3.52
CCN(CC)CCCNC(=O)c1nccc2c3ccccc3n(CCCc3ccccc3)c12 | 4.65 | 4.66 | 4.50 | 4.43 | 4.50 | 4.21 | 4.47 | 4.27 | 4.85 | 4.57
NCCCCNc1nccc2c3ccccc3n(CCCc3ccccc3)c12 | 5.10 | 5.40 | 4.89 | 5.38 | 5.57 | 5.66 | 5.02 | 4.76 | 4.95 | 5.54
CCCCn1c2ccccc2c2ccnc(Br)c21 | < 3.52 | < 3.52 | 3.59 | 3.87 | < 3.52 | < 3.52 | < 3.52 | 3.73 | < 3.52 | 3.63
CC[N+](C)(CC)CCCNC(=O)c1nccc2c1[nH]c1ccccc12 | < 3.52 | < 3.52 | < 3.52 | < 3.52 | < 3.52 | < 3.52 | < 3.52 | < 3.52 | < 3.52 | < 3.52
CCCCn1c2ccccc2c2ccnc(NCCN)c21 | 4.60 | 5.18 | 4.47 | 5.03 | 4.72 | 4.16 | 4.64 | 4.88 | 4.69 | 4.85
NCCNc1nccc2c3ccccc3n(CCCc3ccccc3)c12 | 5.02 | 4.88 | 5.03 | 5.34 | 5.16 | 4.95 | 5.14 | 5.25 | 5.31 | 5.07
OCCNc1[nH]ccc2c3ccccc3nc1-2 | < 3.52 | 3.89 | < 3.52 | 3.66 | < 3.52 | 3.57 | < 3.52 | < 3.52 | < 3.52 | 3.87
CC[N+](CC)(CCCNC(=O)c1nccc2c1[nH]c1ccccc12)Cc1ccccc1 | < 3.52 | < 3.52 | 4.29 | < 3.52 | 3.86 | 4.00 | < 3.52 | < 3.52 | < 3.52 | 4.15
NCCNC(=O)c1nccc2c1[nH]c1ccccc12 | 4.11 | 3.91 | 4.09 | 4.19 | 4.06 | 3.91 | 4.19 | 4.25 | 3.93 | 3.91
NCCCCCCNc1nccc2c3ccccc3n(CCCc3ccccc3)c12 | 4.91 | 4.92 | 4.75 | 5.08 | 4.95 | 4.87 | 4.79 | 4.67 | 4.89 | 4.94
NCCCCCCNC(=O)c1nccc2c1[nH]c1ccccc12 | 3.96 | 4.07 | 4.33 | 4.23 | 4.14 | 4.12 | 4.42 | 4.14 | 4.06 | 4.47

Source: ChEMBL document CHEMBL1275322, “Synthesis and cytotoxic evaluation of 1-carboxamide and 1-amino side chain substituted β-carbolines” (Eur J Med Chem, 2010)
